Data on nine compounds can be found in article PMC7164687 (Antiviral research, 2020).

Each structure is given as a SMILES string. Counter-ions that a name gives are not always drawn.

The IC50 is the point on the concentration scale where inhibition reaches its midpoint. By CC50 is commonly meant the concentration that lowers cell viability or growth by half.

One data set deals with HIV-1LAI. In words: microbe, parasite or virus in culture. The class given is cell-based. To be noted: Human immunodeficiency virus 1, MT2, 168 h, read-out: IC50 against HIV-1LAI.
Data set [1] in a line: Cytotoxicity assay in PXB cells. The class given is cell-based. Particulars: human.
For the next data set, the system named is HBVWT^D. Nature of the data set: microbe, parasite or virus in culture. The format is cell-based. Particulars: Hepatitis B virus, HepG2.2.15, read-out: anti-HBV activity IC50.
The test system of a further data set is PXB cells. In words: Cytotoxicity assay in PXB cells. The format is cell-based. Particulars: read-out: CC50 in PXB cells; PXB cells, continuous exposure; mean ± 1 S.D.
For another data set, the system named is HBVWT^Ce. In words: HBVWT^Ce viremia in infected human-liver-chimeric mice. The format is in vivo. Particulars: for reduction of HBVWT^Ce DNA (viremia), day 14: 14 days, average reduction by day 14.
A further data set has as its system HBVETV^R. In words: HBVETV^R viremia in infected human-liver-chimeric mice. The format is in vivo. Particulars: for reduction of HBVETV^R viremia, day 14: 14 days, average reduction by day 14; for block of HBVETV^R viremia: once-daily peroral 1 mg/kg/day over 14 days, abstract. In a few lines: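 uPA/SCID mice with livers repopulated by human hepatocytes, infected with recombinant ETV-resistant HBV clone (L180M/S202G/M204V). Dosing began 7–14 weeks after inoculation: test compound, ETV or saline given intragastrically at 1 mg/kg once daily for 14 days, n=2–4 per group. Serum HBV-DNA (S gene) measured by real-time PCR. Change from day 0 compared by repeated-measures ANOVA, two-tailed, uncorrected.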

Data set [2] relates to human DNA polymerases, α, β, and γ. Particulars: ref Nakata et al., 2007; cited from earlier work.
Data set [3] is classed as in vivo, human-liver-chimeric mice. Particulars: 1 mg/kg/day oral, 14 days, HBV-infected mice.
Setting [4] is: CC50 in PXB cells, PXB cells, continuous exposure, mean ± 1 S.D.
Where [5] appears, read: 1 mg/kg/day oral, average reduction by 3 days after start.

For `Nc1ccn([C@@H]2CS[C@H](CO)O2)c(=O)n1` [3TC, lamivudine], the IC50 in the data set with HIV-1LAI came to 660 ± 150 nM. The CC50 in data set [1] (setting [4]) was more than 100000 nM.

`CC(C)(C)C(=O)OCOP(=O)(COCCn1cnc2c(N)ncnc21)OCOC(=O)C(C)(C)C` [ADV, adefovir dipivoxil]: the IC50 in the data set with HIV-1LAI was found to be 660 ± 200 nM. The compound also showed a half-maximal cytotoxic concentration (CC50) in data set [1] (setting [4]) of 71500 ± 19300 nM.

Consider `N#C[C@]1(CO)O[C@@H](n2cnc3c(N)ncnc32)C[C@@H]1O` [CdA, 4’-C-cyano-2’-deoxyadenosine], for which the 50% inhibitory concentration (IC50) with HIV-1LAI was 94 ± 4 nM. For the same compound, the midpoint of cytotoxicity in data set [1] (setting [4]), the CC50, lay at 5400 ± 1500 nM.

With `N#C[C@]1(CO)O[C@@H](n2cc(F)c3c(N)ncnc32)C[C@@H]1O` [CdFA, 4’-C-cyano-7-deaza-7-fluoro-2’-deoxyadenosine], the IC50 in the data set on HBVWT^D is approximately 26 nM; in the data set on HIV-1LAI it was 880 ± 10 nM. Moreover, the CC50 with PXB cells is 55900 ± 5700 nM. Also, in the data set on HBVWT^Ce (1 mg/kg/day oral), the “reduction of HBVWT^Ce DNA (viremia), day 14” value is reported as 0.7 log10 copies/mL. Further, in the data set on HBVWT^Ce (setting [5]), the “reduction of HBVWT^Ce DNA (viremia), day 3” value is listed as 0.5 log10 copies/mL. Further, the “block of HBVWT viremia” value with HBVWT^Ce (once-daily peroral 1 mg/kg/day over 14 days, abstract) is reported as 0.7 logs. For the same compound, the “reduction of HBVETV^R viremia, day 14” value in the data set on HBVETV^R (1 mg/kg/day oral) stood at 1.2 log10 copies/mL. The “reduction of HBVETV^R viremia, day 3” value in the data set with HBVETV^R (setting [5]) is on record as 0.6 log10 copies/mL. In the data set with HBVETV^R, the “block of HBVETV^R viremia” value worked out at 1.2 logs.

Take `N#C[C@]1(CO)O[C@@H](n2cnc3c(=O)[nH]c(N)nc32)C[C@@H]1O` [CdG, 4’-C-cyano-2’-deoxyguanosine]: the IC50 in the data set on HIV-1LAI was 0.6 ± 0.1 nM. Moreover, half-maximal cytotoxicity in data set [1] (setting [4]) (CC50) was put at 370 ± 30 nM.

On to `C#C[C@]1(CO)O[C@@H](n2cnc3c(N)nc(F)nc32)C[C@@H]1O` [EFdA, 4’-ethynyl-2-fluoro-2’-deoxyadenosine], for which the “inhibition of the activity of human DNA polymerases α, β, and γ” value in data set [2] is “little inhibition”.

With `C=C1[C@H](CO)[C@@H](O)C[C@@H]1n1cnc2c(=O)[nH]c(N)nc21` [ETV, entecavir], the IC50 in the data set on HIV-1LAI amounted to 1000 ± 400 nM. In addition, the CC50 in data set [1] (setting [4]) amounted to 252000 ± 37500 nM. The “reduction of HBVWT^Ce DNA (viremia), day 14” value in the data set with HBVWT^Ce (1 mg/kg/day oral) came out at 2.2 log10 copies/mL. For the same compound, the “reduction of HBVETV^R viremia, day 14” value in the data set on HBVETV^R (1 mg/kg/day oral) was found to be 0.5 log10 copies/mL. Moreover, in the data set with HBVETV^R, the “block of HBVETV^R viremia” value is “only slightly suppressed”. Moreover, the “changes in serum human albumin levels” value in data set [3] is “no significant differences”.

With `CC(C)OC(=O)[C@H](C)N[P@](=O)(CO[C@H](C)Cn1cnc2c(N)ncnc21)Oc1ccccc1` [TAF, tenofovir alafenamide], the IC50 in the data set on HIV-1LAI is 4 ± 2 nM. In data set [1], this compound came in with a CC50 of 5700 ± 1900 nM.

As for `CC(C)OC(=O)OCOP(=O)(CO[C@H](C)Cn1cnc2c(N)ncnc21)OCOC(=O)OC(C)C` [TDF, tenofovir disoproxil fumarate], in the data set on HIV-1LAI, the IC50 came to 30 ± 10 nM. Besides, it took 33400 ± 10900 nM to reach half-maximal cytotoxicity in data set [1] (PXB cells) (CC50).
